Laboratory results from the RNAGym collection of RNA variant scans (doi:10.1126/science.aae0568).
This sample holds only a part of the variants without activity.

B1: tRNA (parent)
chain: GUUCCGUUGGCGUAAUGGUAACGCGUCUCCCUCCUAAGGAGAAGACUGCGGGUUCGAGUCCCGUACGGAACG

Variants of: B1
Experiment: yeast fitness relative to wild type (ratio to wild type); higher = fitter; tRNA-Arg(CCU), competitive growth, 37 C, YPD
In short: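 Variants of the tRNA-Arg(CCU) gene were chemically synthesised with a 3% per-site mutation rate across 69 sites and placed at the native genomic locus in Saccharomyces cerevisiae. Six parallel replicates of the pooled strains were competed in YPD at 37°C for 24 hours, and gene amplicons from the start and end populations were read by 100-nucleotide paired-end sequencing. Darwinian fitness relative to wild type was derived from changes in genotype frequencies. Genotypes required ≥ 100 starting reads, and estimates < 0.5 were set to 0.5.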

| Variant | yeast fitness |
| --- | --- |
| A20U A40U C46A | 0.613 |
| A20U A40U C46G C62G C66U A70C | 0.573 |
| A20U A42C A57C | ≤ 0.5 |
| A20U A42C A69U | 0.564 |
| A20U A42C C60A | ≤ 0.5 |
| A20U A42C G56A | ≤ 0.5 |
| A20U A42G | 0.797 |
| A20U A42U | 0.742 |
| A20U A43C | 0.775 |
| A20U A43C G48A C62U | 0.787 |
| A20U A43G | 0.978 |
| A20U A43G A57C U59A A65C | ≤ 0.5 |
| A20U A43G A65C | ≤ 0.5 |
| A20U A43U | 0.905 |
| A20U A43U G48C C60G | ≤ 0.5 |
| A20U A45C | 0.621 |
| A20U A45C A65G | 0.576 |
| A20U A45C C55U A57U | ≤ 0.5 |
| A20U A45C G50A | 0.675 |
| A20U A45C G51U A65G | ≤ 0.5 |
| A20U A45G | 0.843 |
| A20U A45G C46U | 0.836 |
| A20U A45G C46U C66U | 0.626 |
| A20U A45G C46U C66U A69U | ≤ 0.5 |

| Variant | yeast fitness |
| --- | --- |
| A20U A45U C55G | 0.533 |
| A20U A45U C62A A70C | 0.505 |
| A20U A57C | 0.644 |
| A20U A57G | 0.752 |
| A20U A57U A65C A70G | ≤ 0.5 |
| A20U A65G | 0.986 |
| A20U A65U | 0.705 |
| A20U A65U A69U | 0.722 |
| A20U A65U A70C | 0.568 |
| A20U A69C | 0.979 |
| A20U A69U | 1.05 |
| A20U A70U | 0.988 |
| A20U C22A A45C U53A | 0.594 |
| A20U C22A C61A C62G | ≤ 0.5 |
| A20U C22A U32G | ≤ 0.5 |
| A20U C22G | 0.633 |
| A20U C22G C60G C66G | ≤ 0.5 |
| A20U C22G G23A A43U G48A | ≤ 0.5 |
| A20U C22U A42G | ≤ 0.5 |
| A20U C22U C33U | ≤ 0.5 |
| A20U C22U C34A U64C | ≤ 0.5 |
| A20U C22U C46U A57G | ≤ 0.5 |
| A20U C24A A40C G50C C66U | ≤ 0.5 |
| A20U C24G | 0.601 |

| Variant | yeast fitness |
| --- | --- |
| A20U C24G A45G U53A | ≤ 0.5 |
| A20U C24G A70G | ≤ 0.5 |
| A20U C24G C55A | ≤ 0.5 |
| A20U C24U A42U C46A C55U C61G A69C | 0.59 |
| A20U C24U A42U C46A G56A G67A | ≤ 0.5 |
| A20U C24U C29G C49G G63C | ≤ 0.5 |
| A20U C24U C30A C46G G48A | ≤ 0.5 |
| A20U C24U G48A C55U C60G | ≤ 0.5 |
| A20U C27A A40G A69U | ≤ 0.5 |
| A20U C27G | 0.642 |
| A20U C27G C29U C62G | ≤ 0.5 |
| A20U C27G C30G A43G A65C G68C | ≤ 0.5 |
| A20U C27G C34A C46G C55A | ≤ 0.5 |
| A20U C27G C34U U35C A36C | 0.921 |
| A20U C27U C30A C33G A42G G51C | 0.583 |
| A20U C27U C30A C33G A42G G51C G68C | ≤ 0.5 |
| A20U C27U U64C | 0.954 |
| A20U C29A C30A U53G C62A | 0.545 |
| A20U C29A C30U A36U | ≤ 0.5 |
| A20U C29A C30U A36U A70C | 0.594 |
| A20U C29G | 0.721 |
| A20U C29G A43U C66U | ≤ 0.5 |
| A20U C29G A45G A69U | 0.525 |
| A20U C29G A65U | ≤ 0.5 |

| Variant | yeast fitness |
| --- | --- |
| A20U C29G C33U | 0.609 |
| A20U C29G C33U A65C C66U | ≤ 0.5 |
| A20U C29G C49G | 0.5 |
| A20U C29G C49G U53A | ≤ 0.5 |
| A20U C29G C49G U54C G63C | 0.535 |
| A20U C29G C61U | ≤ 0.5 |
| A20U C29G G38C G39A A43C C60G A65C | ≤ 0.5 |
| A20U C29U | 0.714 |
| A20U C29U A37U | ≤ 0.5 |
| A20U C29U C30G C34A U35A C66A | ≤ 0.5 |
| A20U C29U C30U U59A | 0.636 |
| A20U C29U C30U U59A G67A | ≤ 0.5 |
| A20U C29U C49G C55A | 0.522 |
| A20U C29U C62A | 0.543 |
| A20U C29U G41C G44A A57U | 0.805 |
| A20U C30A G58C G68A | ≤ 0.5 |
| A20U C30A G67U | 0.527 |
| A20U C30G A69C | 0.597 |
| A20U C30G C33U C55A | ≤ 0.5 |
| A20U C30G C33U G58C | ≤ 0.5 |
| A20U C30G G63A | ≤ 0.5 |
| A20U C30U | 0.783 |
| A20U C30U G39C A45G G68A A69C | ≤ 0.5 |
| A20U C31A | 0.803 |

| Variant | yeast fitness |
| --- | --- |
| A20U C31A A37C A45G G68A | ≤ 0.5 |
| A20U C31A A69C | 0.624 |
| A20U C31A C33G U47C C60A | ≤ 0.5 |
| A20U C31G C55G C60G C66U | ≤ 0.5 |
| A20U C31G G38A C61A G63A | ≤ 0.5 |
| A20U C31G U32G | 0.531 |
| A20U C31U | 0.926 |
| A20U C31U G38A A69C | ≤ 0.5 |
| A20U C31U G51C | 0.562 |
| A20U C33A C55U C61A | ≤ 0.5 |
| A20U C33U C61U A70U | ≤ 0.5 |
| A20U C33U G38C A40U G44C G51C C60U | 0.558 |
| A20U C34A C49U G58C C62A A69C | ≤ 0.5 |
| A20U C34A G41C G56C | ≤ 0.5 |
| A20U C34A G58A | ≤ 0.5 |
| A20U C34A G67A | ≤ 0.5 |
| A20U C34A U59A | 0.538 |
| A20U C34G A36C C55U A65U | ≤ 0.5 |
| A20U C34G A37G | ≤ 0.5 |
| A20U C34G A42G A43U A65G | 0.573 |
| A20U C34G A42G A43U A65G A70U | ≤ 0.5 |
| A20U C34G A42G A43U G63A A65G | ≤ 0.5 |
| A20U C34G A42G A43U G67A | ≤ 0.5 |
| A20U C34G G38C G50C C60A A70C | ≤ 0.5 |

| Variant | yeast fitness |
| --- | --- |
| A20U C34G G48C G67A G68C | ≤ 0.5 |
| A20U C34G G48C U59C | 0.548 |
| A20U C34G G48C U59C C61U | 0.791 |
| A20U C34U A40U | ≤ 0.5 |
| A20U C34U G51C | ≤ 0.5 |
| A20U C34U G51C C60U | ≤ 0.5 |
| A20U C46G | 1.07 |
| A20U C46U A69C | 0.744 |
| A20U C46U A70U | 0.79 |
| A20U C46U C60A | 0.566 |
| A20U C46U G63A | 0.777 |
| A20U C49A | 0.708 |
| A20U C49A G52A C61U | ≤ 0.5 |
| A20U C49G A69U | 0.677 |
| A20U C49G U54C | ≤ 0.5 |
| A20U C49U | 0.899 |
| A20U C49U A65C | 0.655 |
| A20U C49U A69U | 0.683 |
| A20U C49U G67A | 0.585 |
| A20U C55G | 0.669 |
| A20U C55G C62U | 0.508 |
| A20U C55U | 0.76 |
| A20U C55U G67A | ≤ 0.5 |
| A20U C60G G67A | ≤ 0.5 |

| Variant | yeast fitness |
| --- | --- |
| A20U C61A C62U A65U A69C | ≤ 0.5 |
| A20U C61G A65U | ≤ 0.5 |
| A20U C61U G67U | ≤ 0.5 |
| A20U C62A | 0.73 |
| A20U C62G G63C | 0.601 |
| A20U C62U | 1.02 |
| A20U C62U A70U | 0.65 |
| A20U C66U | 0.8 |
| A20U G23A | 0.822 |
| A20U G23A A57C | ≤ 0.5 |
| A20U G23A A65G G68C | 0.513 |
| A20U G23A C27U A65G G68C | ≤ 0.5 |
| A20U G23A C31U G39A G56A | ≤ 0.5 |
| A20U G23A C34A A36U | ≤ 0.5 |
| A20U G23A C61U | 0.561 |
| A20U G23A G56A A69C | ≤ 0.5 |
| A20U G23A G68A A69U A70U | ≤ 0.5 |
| A20U G23A U28C C31U G39A G56A | ≤ 0.5 |
| A20U G23C A45U G58A A70C | ≤ 0.5 |
| A20U G25A | 1.03 |
| A20U G25A A69C | 0.963 |
| A20U G25A C27U | 0.595 |
| A20U G25A C60A A65U A70G | ≤ 0.5 |
